Test results: ChEMBL document CHEMBL4513216, “Probing the Open Global Health Chemical Diversity Library for Multistage-Active Starting Points for Next-Generation Antimalarials” (ACS Infect Dis, 2020)

Experiment: Toxicity liver stage against HepG2, at 10uM
Type: cell-based
Design: test concentration 10 uM, cell line HepG2-A16-CD81EGFP
Conditions: human, HepG2-A16-CD81EGFP cells; read-out: INHIBITION
How it was run: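 Uninfected HepG2-A16-CD81EGFP cells, 3 × 10^3 per well, 1536-well, plated on prespotted compound at 10 μM final, parasite-free screening media added to match infected plates; puromycin 10 μM positive, DMSO 0.5% negative; run in parallel with 48 h PbLuc assay at 37 °C, 5% CO2; viability by CellTiter-Glo luminescence, normalized to controls.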

SMILES	cytotoxicity at 10 µM
Cn1ncc(NC(=O)Cn2ccc(-c3cccc(F)c3)n2)n1	1.73%
Cc1cc(NC(=O)Cn2ccccc2=O)n(C)n1	-7.32%
COc1ccc(C2(NCc3noc(C4CC4)n3)CCOCC2)cc1	-6.44%
NC(=O)CN(Cc1ccc(Br)cc1)C(=O)c1ccccn1	6.85%
CNC(=O)CN1CC[C@H]2CN(C(=O)c3ccc(C)cc3)C[C@H]2C1	-4.06%
CC1CCCCN1C(=O)c1ccc(=O)[nH]n1 (stereo not given)	3.95%
c1ccn2cc(CN3CCCC(c4ccn[nH]4)C3)nc2c1 (stereo not given)	6.76%
Cc1cc(C(=O)N2CCC3(CC(=O)NC3=O)C2)c(-c2ccccc2)o1 (stereo not given)	-3.15%
CN1CCN2CCN(Cc3ccccc3Cn3cccn3)CC2C1 (stereo not given)	-133%
O=C(c1ccc2c(c1)[nH]c(=O)n2C1CCCC1)N1CCCSCC1	-41.2%
CCOC(C)C(=O)N(C)C1CCN(c2ccc(OC)cc2)CC1 (stereo not given)	-1.57%
CC(C)C[C@@H]1N[C@H](C(=O)NCC2CC2)Cc2c[nH]c3cccc1c23	12.4%
NC(=O)c1cccc(CC2CCN(C(=O)CCc3cccc(F)c3)C2)c1 (stereo not given)	-3.75%
CC1=CC[C@@H]2CN(C(=O)c3ccc(-c4nc[nH]n4)cc3)C[C@@H]2C1	0.417%
CNc1cncc(C2CCCN2C(=O)c2ccc3c(c2)OCCO3)n1 (stereo not given)	-2.97%
CCn1nc(C)c(CNC(=O)c2nnc3ccccc3n2)c1C	5.81%
CC(=O)C1(c2ccccc2)CCN(C(=O)c2ccc3nnnn3c2)CC1	20.1%
COCc1nc(C(=O)N2CCCC2c2cc(C)no2)cs1 (stereo not given)	-12.9%
O=C(c1n[nH]cc1Cl)N1CCSCC1	4.51%
CC(=O)C1(c2ccccc2)CCN(C(=O)CC2CNCCO2)CC1 (stereo not given)	-4.46%
O=C(NCc1csc2ccccc12)NCC1(O)CCSC1 (stereo not given)	3.19%
CCc1ocnc1C(=O)N1CCCC(n2nc(C)nc2C)C1 (stereo not given)	-11.5%
CCN(C(=O)CN1CCCC1Cc1ccccc1)c1ccccc1 (stereo not given)	0.686%
O=C(CN1CCc2cncnc2C1)NCCOc1cccc(Cl)c1	-6.88%
O=C(c1cccn1Cc1cccs1)N1CCCC1Cn1cccn1 (stereo not given)	-7.52%
CCOC(CC)C(=O)NCc1cccc(N2CCCCC2=O)c1 (stereo not given)	5.12%
COc1cccc(SCC(=O)N2CCCC(N3CCCC3=O)C2)c1 (stereo not given)	6.16%
Cc1nc[nH]c1CN1C[C@H]2CC[C@@H](C1)N(C(=O)CCc1cnn(C)c1)C2	-14.1%

SMILES	cytotoxicity at 10 µM
Cc1nc(CN2CCN(C(=O)CC(C)(C)c3ccccc3)CC2)no1	-1.96%
Cc1cc(C)n(C2=NC(NCCCO)c3c(sc4c3CCCC4)N2)n1 (stereo not given)	14%
N#Cc1ncn(CCS(=O)(=O)c2ccc(Cl)cc2)n1	-6.74%
CCc1nc(C2CCCN2Cc2nnc(Cc3ccccc3)o2)no1 (stereo not given)	-0.313%
COC(=O)C(NC(=O)c1cc(C)ccc1C)c1cccnc1 (stereo not given)	-39.7%
CC(C)OCCCN(Cc1ccncc1)Cc1cccc(F)c1F	-15.3%
CC(C)c1nnc(NC(=O)N(C)Cc2ccc(C(N)=O)cc2)s1	12%
O=S(=O)(CCCn1cncn1)Cc1ccccc1Cl	-5.91%
CC(=O)N1CC2(CCN(C(=O)C3CC3)CC2)c2cc(C)ccc21	9.94%
Cc1nc(-c2noc3ccc(C(=O)NCCN4CCOCC4)cc23)cs1	4.19%
O=S(=O)(N1CCCCCC1)N1CCCN(CC2CCCO2)CC1 (stereo not given)	0.863%
Cc1cnc(NS(=O)(=O)c2cccc(C#N)c2)s1	15%
c1ccc(-n2cnnc2CCCN2CCOCC2)cc1	-1.16%
NCCC1CN(c2nc(-c3ccccc3)nc3c2CCNC3)CCO1 (stereo not given)	-9.26%
Cc1cc(N2CCC(O)(CN(C)C(=O)CCN)C2)c2cnccc2n1 (stereo not given)	-2.06%
CCCNC(=O)c1sccc1N(C)S(=O)(=O)c1ccc(Cl)cc1	9.22%
CCc1nnc(SC2CCCN(c3cnn(C)c3)C2=O)n1C (stereo not given)	2.68%
Cc1cccc(CN2CC3(CCN(S(=O)(=O)C4CC4)CC3)OCC2=O)n1	-3.27%
CCOc1nnc(CN2CCCC(c3nc4ccccc4[nH]3)C2)s1 (stereo not given)	14.6%
COc1ccccc1N1CCN(C(=O)Cn2nc(C)c(C)c2C)C(C)C1 (stereo not given)	2.96%
CCOCc1nn(C)c2c1CN(Cc1cccs1)CC2	-101%
CCCN(Cc1cccnc1)C(=O)C1CCCN(C)C1 (stereo not given)	9.77%
CCc1nc(Nc2cccc(C(=O)NC)c2)c2c(n1)c(C)nn2CC	1.41%
Cn1cc2c(n1)C(CNCC1CCOCC1)OCC2 (stereo not given)	6.86%
Cc1n[nH]c(C(=O)NCc2ccnc(OCC(F)(F)F)c2)c1Br	5.67%
CCN1CCCC1CNCc1cc2ccccc2[nH]c1=O (stereo not given)	1.78%
CC1CN(c2ccc(CNC(=O)NCc3ccoc3)cn2)CCO1 (stereo not given)	4.38%
